# ChEMBL document CHEMBL4513216, “Probing the Open Global Health Chemical Diversity Library for Multistage-Active Starting Points for Next-Generation Antimalarials” (ACS Infect Dis, 2020)
# Assay: Toxicity liver stage against HepG2, at 10uM
# Type: cell-based
# Set-up: test concentration 10 uM, cell line HepG2-A16-CD81EGFP
# Settings: human, HepG2-A16-CD81EGFP cells; read-out: INHIBITION
# How it was run: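 Uninfected HepG2-A16-CD81EGFP cells, 3 × 10^3 per well, 1536-well, plated on prespotted compound at 10 μM final, parasite-free screening media added to match infected plates; puromycin 10 μM positive, DMSO 0.5% negative; run in parallel with 48 h PbLuc assay at 37 °C, 5% CO2; viability by CellTiter-Glo luminescence, normalized to controls.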
row,SMILES,cytotoxicity at 10 µM [%]
1,CC[C@@H]1N(CC2CCC2)CCC[C@]12CCC(=O)N2Cc1ccncc1,7.12
2,CCOc1cc([C@@H]2N[C@H](c3nccs3)Cc3ccsc32)ccc1OC,7.94
3,CCn1nnnc1-c1cccc(NC(=O)CCc2cnn(C)c2)c1,-6.19
4,CCn1cc(NC(=O)C2CCN(Cc3ccccc3)CC2)cn1,2.41
5,COc1cccc(CNc2cccnc2-n2cccn2)c1OC,1
6,CCn1cnnc1CNS(=O)(=O)N1CCCC1c1ccc(C)o1 (stereo unspecified),-144
7,Cn1cccc1C(=O)NC[C@]12COC[C@H]1CN(Cc1nccs1)C2,-2.74
8,O=C(Cc1ccc2c(c1)OCC2)Nc1nc[nH]n1,-2.94
9,Cc1cc(NCc2ccc(C#N)cc2)n2nc(C)cc2n1,-10.9
10,CCc1cccc(NS(=O)(=O)c2cc(C)c(C(=O)O)s2)c1,-1.23
11,COc1cccn(CC(=O)N2CCCC3(CCCCC3)C2)c1=O,-1.29
12,Cc1nc(C)c(C(=O)OCCNc2ncccc2C#N)s1,-7.32
13,O=C(c1ccccc1F)N1CCN(CCCn2cncn2)CC1,2.99
14,COc1cc(C)c(NC(=O)NCCn2cccc2)cc1OC,0.414
15,CNS(=O)(=O)c1cccc(CNC(=O)c2c(C)nn(C)c2C)c1,9.26
16,CS(=O)(=O)N1CCCC1c1ccnc2nccn12 (stereo unspecified),-2.62
17,Cc1nnc(CCNC(=O)[C@H]2CNC[C@@H](C(=O)N3CCCC3)C2)s1,-113
18,CC(CNC(=O)c1cc(N2CCNC2=O)ccc1F)c1ccccc1 (stereo unspecified),-2.1
19,CC(C)OCCN1CCC(Nc2nccnc2C#N)CC1,2.72
20,O=C(CC1CCN(c2cccnn2)CC1)Nc1cccnc1,3.72
21,CCNC(=O)[C@@H]1C[C@H](N)CN1C(=O)Cc1cc(C)ccc1C,2.43

row,SMILES,cytotoxicity at 10 µM [%]
1,CC1(C)CN(C(=O)CC2CCC2)C[C@]1(C)O,-9.15
2,CN1CCN(S(=O)(=O)C2CC2)Cc2cccnc21,-108
3,CCN(CC1COc2ccccc2O1)C(=O)CCn1cncn1 (stereo unspecified),-9.21
4,CC1=CC[C@@H]2CN(C(=O)c3ccc(-c4cc[nH]n4)cc3)C[C@@H]2C1,5.15
5,COCCN1C[C@@H]2CCCO[C@@H]2[C@H](N(C)Cc2ccco2)C1,-0.388
6,CN(C)S(=O)(=O)N1CCC(c2ccncn2)CC1,-20.5
7,COC(C)(C)CC(C)NC(=O)Nc1ccccn1 (stereo unspecified),8.19
8,O=c1c2c[nH]c(N3CCC(O)CC3)nc-2cn1Cc1cccc(F)c1,20.6
9,COCCN(C)C[C@@H]1CN(C(=O)c2ccc(OC)c(F)c2)C[C@@H]1CO,2.87
10,CC[C@@]1(O)CCN(C(=O)c2cccc3cc(C)oc23)C[C@H]1O,4.62
11,CCCN(C(=O)c1cccnc1)c1nc2c(s1)CCc1c-2cnn1C,5.05
12,Cc1cnn(CC2CCCCN2C(=O)c2ccc3[nH]cnc3c2)c1 (stereo unspecified),-9.75
13,Nc1cc(C(=O)N2CCCC(C(=O)CCc3ccccc3)C2)ccn1 (stereo unspecified),-6.97
14,CCNC(=O)[C@@H]1C[C@@H](N)CN1Cc1ccc(Sc2ccc(C)cc2)o1,-53.4
15,Cc1cc(C)c(CNC(=O)N2CCN(c3ncccn3)CC2)c(=O)[nH]1,-6.28
16,O=C(Nc1ccn(Cc2cccc3cccnc23)n1)C1COCCO1 (stereo unspecified),5.18
17,Cc1nc(C(=O)N2CCCC2c2c(C)nn(C)c2Cl)ccc1C#N (stereo unspecified),-12.8
18,CCN(Cc1ccc2c(c1)OCO2)C(=O)c1ccc(C)[nH]c1=O,-7.21
19,CCCn1cc(NC(=O)c2ccc(S(=O)(=O)CC)cc2)ccc1=O,2.99
20,CC(=O)N1C[C@H](NS(=O)(=O)c2cccc(Cl)c2)[C@@H](C(C)C)C1,7.82
21,Cc1nc(CNCC2Cn3nncc3CO2)cs1 (stereo unspecified),-93.2

row,SMILES,cytotoxicity at 10 µM [%]
1,Cc1ncn(CCNC(=O)Nc2ccccc2)c(=O)c1C,-4.39
2,COc1ccccc1CCNC(=O)CC1(Cn2cnnn2)CCCCC1,11.3
3,CS(=O)(=O)NCC1CCCCN1C(=O)Nc1cccnc1N1CCCC1 (stereo unspecified),-3.45
4,CN(C)c1cc(CNCc2cccc3c2OCCO3)ccn1,3.57
5,CN(CCN1CCCC1)c1nccc(N2CCN[C@H]3CS(=O)(=O)C[C@H]32)n1,-8.93
6,COc1ccc(C(C#N)NC(=O)CC2=CCCCC2)c(OC)c1 (stereo unspecified),10.7
7,CC(=O)c1ccc(OCC(=O)NC(C)CCc2ccco2)cc1 (stereo unspecified),-9.96
8,CC(=O)NC1CCCN(C(=O)NCc2ccc(-n3cccn3)cc2)C1 (stereo unspecified),-11.8
9,Cc1ccc(N2CCCN(C(=O)C(C(C)C)n3cncn3)CC2)nn1 (stereo unspecified),-5.99
10,c1cc(CN2CCCN(c3ccc4cc[nH]c4n3)CC2)ccn1,-9.98
11,Cc1ccc(CN2CCn3cc(CN4CCN(C)CC4)nc3C2)cc1,-125
12,COCCN1CCc2ncc(CN(C)C)n2CC1,-0.0807
13,CCN(CC1CCOC1)C(=O)CSCC(=O)Nc1ccc(C)cc1 (stereo unspecified),-7.04
14,CCNC(=O)c1ccnc(CC2COc3c(cccc3OC)C2)c1 (stereo unspecified),0.441
15,COC(=O)c1ccc(NC(C)c2ccc3c(c2)CCC(=O)N3)nn1 (stereo unspecified),2.52
16,O=C(Nc1ccccc1)N1C[C@@H]2CC[C@H]1CN(Cc1ccccc1)C2,1.93
17,Cc1cccc(CNC(=O)CCc2c(C)nc3cc(O)nn3c2C)n1,-4.03
18,CNC(=O)CN1CCC(OCC2CCCO2)CC1 (stereo unspecified),1.99
19,CCc1nc(C(=O)N2CCCCC2)nn1-c1ccccc1Cl,2.1
20,COCC1COCCC12CCN(C(=O)COc1ccccc1C)CC2 (stereo unspecified),2.08
21,COC(=O)c1cccc(NS(=O)(=O)c2cnc(NC(C)=O)s2)c1,7.21

row,SMILES,cytotoxicity at 10 µM [%]
1,O=C1NC2(CCN(C/C=C/c3ccccc3)CC2)CC1c1ccccc1 (stereo unspecified),-47.1
2,CC(C)C(C(=O)N1CCN(Cc2cscn2)CC1)n1cncn1 (stereo unspecified),7.89
3,COc1cccc(OCCNS(=O)(=O)Cc2ccccc2)c1,-15.7
4,Cc1ccc(C(=O)N2C[C@@H]3CC[C@H]2CN(S(=O)(=O)N(C)C)C3)c(O)c1,3.41
5,CN(C)S(=O)(=O)N1CCC[C@]2(C[C@@H](Oc3ncccc3F)CO2)C1,-82.2
6,Cc1cc2n(n1)CC(CNC1CCN(Cc3ccccn3)CC1)CN2 (stereo unspecified),3.67
7,CCCn1ncc(-c2ccnc(NC3CCSC3)n2)c1C (stereo unspecified),2.65
8,CCN(CC)CC1CN(Cc2ccco2)Cc2nccn2C1 (stereo unspecified),-139
9,CC(C)(C)C(=O)NCCc1cc(N2CCOCC2)nc(NC2CC2)n1,6.68
10,Cc1ccc2c(c1)C(N(C)C)CC21CCN(CCO)CC1 (stereo unspecified),3.62
11,Cc1ccc(C(C(=O)O)N(C)CCN2CCOCC2)c(F)c1 (stereo unspecified),4.28
12,COc1ccc(C(=O)N2CC[C@@]3(O)CCCC[C@H]3C2)cc1OC,-43.4
13,Cc1noc(C)c1CCC(=O)N1CCCN(C)CC1,-14.1
14,Cc1cc(N2CCN(CCO)CC2)nc(-c2ccncc2)n1,-1.25
15,Fc1cccc(-c2c[nH]c(C3CCCN3)n2)c1 (stereo unspecified),-5.93
16,CNC(=O)CS(=O)(=O)C1CCN(S(=O)(=O)c2cccnc2)CC1,-1.68
17,O=C(NCC1CCOC1)c1csc(-c2ccc(Cl)cc2)n1 (stereo unspecified),-11.6
18,CCOc1cc(CNC(=O)C(C#N)c2nc(C)cs2)ccc1OC(F)F (stereo unspecified),8.61
